Laboratory results as given in ChEMBL document CHEMBL1629514, “Synthesis, biological activity, and evaluation of the mode of action of novel antitubercular benzofurobenzopyrans substituted on A ring” (Eur J Med Chem, 2010).
Converted amounts (≈) assume the structure as drawn.

What was measured:
[1] = Selectivity index, ratio of IC50 for african green monkey VERO cells to MIC95 for Mycobacterium tuberculosis H37Rv; format: functional
Summary of the method: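 VERO cells grown in DMEM with 10% FBS at 37 °C and 5% CO2. Seeded at 2×10^4 cells/mL and allowed to attach for 3 h. Compounds added at 10^-8 to 10^-4 M (DMSO ≤0.4% v/v) and cells counted by hemocytometer after 48 h. IC50 from means of two experiments in duplicate. SI is VERO IC50 divided by the M. tuberculosis MIC95.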

[2] = system: Mycobacterium tuberculosis; assay: Antimycobacterial activity against Mycobacterium tuberculosis H37Rv after 6 days by Microdilution Resazurin assay; format: functional; details: 144 h
Summary of the method: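 M. tuberculosis H37Rv grown in 7H9 with 10% ADC enrichment. Two-fold serial dilutions from 500 to 0.9 µg/mL, using DMSO stocks, in 7H9. Incubated at 37 °C for 6 days, then 0.01% resazurin added and incubated a further 24 h. MIC is the lowest concentration preventing the blue-to-pink colour change. DMSO growth controls and isoniazid (1 µg/mL to 1 ng/mL) were included.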

Vero = assay: Cytotoxicity against african green monkey Vero cells assessed as cell growth after 48 hrs by hemocytometry; format: cell-based; details: Chlorocebus sabaeus
Summary of the method: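 VERO cells grown in DMEM with 10% v/v FBS plus penicillin/streptomycin, 37 °C, humidified 5% CO2. Log-phase cells seeded in 24-well plates and allowed to attach 3 h. Compounds diluted in DMSO (final ≤0.4% v/v) and tested at 10^-8 to 10^-4 M. Cells counted after 48 h. Two experiments in duplicate; mean used to derive IC50.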

[3] = system: Mycolicibacterium smegmatis; assay: Antimycobacterial activity against Mycobacterium smegmatis mc2155 assessed as inhibition of mycolic acid biosynthesis at 1 to 25 ug/ml after 15 mins; format: functional
Summary of the method: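 Cell-free assay on cell wall extracts from bacteria washed in phosphate buffer and disrupted at 0.8 kbar, using 500 µg extract protein. Buffer was 100 mM potassium phosphate pH 7.0 with 3 mM MgCl2, 7 mM KHCO3, 7 mM ATP and 0.7 mM CoASH. Compounds (5% v/v DMSO final) preincubated 15 min at 37 °C, then [1-14C]acetate added for 60 min at 37 °C. Reactions saponified and mycolate profiles run on TLC; % inhibition taken against control. Thiolactomycin was the reference, run at two concentrations.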

[4] = system: Mycobacterium tuberculosis; assay: Antimycobacterial activity against Mycobacterium tuberculosis; format: functional
[5] = system: Mycolicibacterium smegmatis; assay: Antimycobacterial activity against Mycobacterium smegmatis; format: functional

Compound	Selectivity Index [1]	MIC95 [2]	IC50 (Vero)	inhibition (INH) [3]	MIC95 [4]	MIC95 [5]
CC1(C)CCc2c(ccc3oc4ccc(O)cc4c23)O1	0.4	46.5 µM (≈ 12.5 µg/mL)	18 µM			
CC1(C)C=Cc2c(ccc3c2oc2ccc4c(c23)C=CC(C)(C)O4)O1		> 300 µM				
CC1(C)C=Cc2c(ccc3oc4cc(-c5ccc6c(c5)oc5ccc7c(c56)C=CC(C)(C)O7)ccc4c23)O1		> 200 µM				
CC1(C)C=Cc2c(ccc3oc4ccc(Cl)cc4c23)O1	0.8	353 µM (≈ 101 µg/mL)	290 µM			
COc1ccc2oc3ccc4c(c3c2c1)C=CC(C)(C)O4	2.2	45 µM (≈ 12.6 µg/mL)	100 µM	>60%		
COc1ccc2c(c1)oc1ccc3c(c12)C=CC(C)(C)O3	1.1	89 µM (≈ 24.9 µg/mL)	100 µM	>60%		
CC1(C)C=Cc2c(ccc3oc4cc(Br)ccc4c23)O1	93.3	37.5 µM (≈ 12.3 µg/mL)				
CC1(C)C=Cc2c(ccc3oc4cccc(O)c4c23)O1	0.1	95 µM (≈ 25.3 µg/mL)	9.1 µM			
COc1cccc2c1oc1ccc3c(c12)C=CC(C)(C)O3	2.2	45 µM (≈ 12.6 µg/mL)	100 µM	>60%		
CC(=O)c1ccc2oc3ccc4c(c3c2c1)C=CC(C)(C)O4		> 1710 µM				
CC1(C)C=Cc2c(ccc3oc4cc(O)ccc4c23)O1	0.4	23.5 µM (≈ 6.26 µg/mL)	9.2 µM			
CC(=O)c1ccc2oc3ccc4c(c3c2c1)CCC(C)(C)O4		> 340 µM				
CC1(C)C=Cc2c(ccc3oc4c(Cl)cccc4c23)O1	1.2	87.5 µM (≈ 24.9 µg/mL)	100 µM			
CC1(C)C=Cc2c(ccc3oc4ccncc4c23)O1					16 µg/mL (≈ 63.7 µM)	8 µg/mL (≈ 31.8 µM)
CC1(C)C=Cc2c(ccc3oc4cccc(Cl)c4c23)O1	2.3	43.8 µM (≈ 12.5 µg/mL)	100 µM			
CC1(C)C=Cc2c(ccc3oc4ccc(O)cc4c23)O1	0.1	47 µM (≈ 12.5 µg/mL)	5 µM			
NNC(=O)c1ccncc1 [ISONIAZID]		1.8 µM (≈ 0.247 µg/mL)	> 100 µM			
CC1(C)C=Cc2c(ccc3oc4c(O)cccc4c23)O1	0.1	23.5 µM (≈ 6.26 µg/mL)	3.3 µM			
COc1cccc2c1C(=O)c1c(O)c3c(c(O)c1C2=O)C[C@@](O)(C(=O)CO)C[C@@H]3O[C@H]1C[C@H](N)[C@H](O)[C@H](C)O1 [DOXORUBICIN]			3.6 µM			
COc1ccc2oc3cc4c(cc3c2c1)OC(C)(C)C=C4	83.2	89 µM (≈ 24.9 µg/mL)				
CC1(C)C=Cc2c(ccc3oc4ccccc4c23)O1	3.2	100 µM (≈ 25 µg/mL)	320 µM			
COc1cccc2oc3ccc4c(c3c12)C=CC(C)(C)O4	6.2	45 µM (≈ 12.6 µg/mL)	280 µM	>60%		
